Consider seven molecules from article PMC2818544 (Bioorganic & medicinal chemistry, 2009).

The target of series [1] is RmlC and RmlD (Mycobacterium tuberculosis, UniProt P9WH09). The class given is biochemical. Conditions: read-out: Km of NADPH; cofactor; TDP-KDX at 200 μM.
Series [2] addresses T1, RmlC (Mycobacterium tuberculosis, UniProt P9WH11). Put plainly: 96-well RmlC/RmlD coupled assay, NADPH absorbance at 340 nm. The format is biochemical.
Series [3] deals with T1, RmlC. The series can be described thus: Time dependence of the onset of inhibition. The class given is biochemical. Conditions: pre-incubation 0, 1, 2 or 3 hr. A digest of the protocol:
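Test compound came from a 16-point 2-fold serial dilution (2.5 mM top stock) and was diluted in water. It was pre-incubated 0–3 hr with 2x RmlC, RmlD and NADPH in 83.5 mM MOPS. TDP-KDX was then added and NADPH fluorescence followed over 90 min. IC50 came from a 4-parameter logistic fit of percent activity.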

Series [4] deals with T1, RmlC. The series can be described thus: Mode of inhibition: TDP-KDX Km. The class given is biochemical.
Series [5] concerns the target T1, RmlC. Put plainly: Reversibility of inhibition. The format is biochemical. The settings on record: 10 times IC50 pre-incubated 0 or 0.5 hr with 100x RmlC, diluted 100-fold. A digest of the protocol:
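Test compound incubated 0 or 0.5 hr at 25°C with concentrated RmlC in buffer, then diluted 100-fold. RmlD, TDP-KDX and NADPH were added, and activity was followed as the decrease in NADPH fluorescence (340/460 nm) over 200 min. Controls had no compound, or compound added only after dilution.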

Series [6] has as its system RmlC and RmlD. The class given is biochemical, Mycobacterium tuberculosis. Conditions: read-out: IC50 of the known inhibitor TDP.
A short description of series [7]: Cytotoxicity, CellTiter-Glo luminescence. The class given is cell-based. Conditions: human, human aortic endothelial (HAE) cells. (In general: ATP-based viability assays read luminescence as a measure of living cells.)

T1 sequence (P9WH11 whole entry, looked up): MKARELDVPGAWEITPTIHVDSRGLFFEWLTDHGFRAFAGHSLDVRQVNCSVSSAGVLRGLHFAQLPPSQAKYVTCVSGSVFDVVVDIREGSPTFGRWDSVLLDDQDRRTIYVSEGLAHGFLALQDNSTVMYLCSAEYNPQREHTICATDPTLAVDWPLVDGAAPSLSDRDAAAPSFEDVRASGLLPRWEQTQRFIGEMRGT
Sequence of RmlC and RmlD (Mycobacterium tuberculosis, UniProt P9WH09) (P9WH09 whole entry): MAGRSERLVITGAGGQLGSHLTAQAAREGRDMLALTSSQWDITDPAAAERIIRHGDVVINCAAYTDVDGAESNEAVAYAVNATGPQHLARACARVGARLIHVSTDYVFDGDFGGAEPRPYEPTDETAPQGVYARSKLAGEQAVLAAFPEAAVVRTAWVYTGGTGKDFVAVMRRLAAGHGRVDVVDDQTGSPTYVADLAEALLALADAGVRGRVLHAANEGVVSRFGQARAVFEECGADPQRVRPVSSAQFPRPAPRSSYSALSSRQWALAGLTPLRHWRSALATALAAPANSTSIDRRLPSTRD

What is called Km is the concentration of substrate that gives half-maximal velocity. `NC(=O)C1=CN([C@@H]2O[C@H](COP(=O)(O)OP(=O)(O)OC[C@H]3O[C@@H](n4cnc5c(N)ncnc54)[C@H](OP(=O)(O)O)[C@@H]3O)[C@@H](O)[C@H]2O)C=CC1` [NADPH]: the Km on RmlC and RmlD [1] is 12 µM.

Turning to `C=CCn1c2ccccc2c2nnc(SCn3c(=O)[nH]c4ccccc43)nc21` [SID 7972845], the “fold increase of IC50 relative to 77074” value on RmlC [2] is recorded as 86 fold.

The Ki is the dissociation constant of the complex between target and ligand, obtained from inhibition or displacement. A high value points to weaker binding. As to `CCn1c2ccccc2c2nnc(SCCCn3c(=O)[nH]c4ccccc43)nc21` [SID 7975595, 1-(3-(5-ethyl-5H-[1,2,4]triazino[5,6-b]indol-3-ylthio)propyl)-1H-benzo[d]imidazol-2(3H)-one], the “change of IC50 with pre-incubation time (onset of inhibition)” value on RmlC [3] is given as “No such decrease in IC50 was observed”. For the same molecule, at RmlC [4], the Ki stood at 0.1 µM. In addition, the “affinity of inhibitor relative to TDP-KDX (Km versus Ki)” value at RmlC [4] (comparison of Km of TDP-KDX and Ki of inhibitor) is listed as “approximately 2000 fold”. Besides, the mode of inhibition result at RmlC [4] (versus substrate TDP-KDX) was “classical competitive inhibitor”. Moreover, the reversibility of inhibition entry at RmlC [5] is on record as “fully reversible inhibitor”.

A word on the IC50: it is the concentration that inhibits the measured activity by half. On to `Cc1cn([C@H]2C[C@H](O)[C@@H](COP(=O)(O)OP(=O)(O)O)O2)c(=O)[nH]c1=O` [TDP, reference compound], for which the IC50 in the series with RmlC and RmlD [6] came to 340 µM.

Turning to `O=c1[nH]c2ccccc2n1CCCSc1nnc2c3ccccc3n(Cc3ccccc3)c2n1` [compound 77070], the “fold increase of IC50 relative to SID 7975595 (R1 ethyl)” value on RmlC [2] was “approximately 15 fold”.

For the molecule `CCCn1c2ccccc2c2nnc(SCCCn3c(=O)[nH]c4ccccc43)nc21` [compound 77071], the “fold increase of IC50 relative to 77074” value at RmlC [2] came out at 10 fold.

The molecule `COc1cccc2c1C(=O)c1c(O)c3c(c(O)c1C2=O)C[C@@](O)(C(=O)CO)C[C@@H]3O[C@H]1C[C@H](N)[C@H](O)[C@H](C)O1` [doxorubicin] gave an IC50 at 24 h in series [7] of approximately 10 µM.
